Laboratory results: article PMC3254186 (Frontiers in Pharmacology, 2011)

Legend:
Type in all cases: cell-based
Kir3.1/3.2 (GIRK) [1] = target: T1, Kir3.1/3.2 (GIRK) (Homo sapiens, UniProt P48051+P48549); assay: Whole-cell patch clamp, Kir3.1/3.2 in transfected HEK-293 cells
T1 sequence (P48549 1-501): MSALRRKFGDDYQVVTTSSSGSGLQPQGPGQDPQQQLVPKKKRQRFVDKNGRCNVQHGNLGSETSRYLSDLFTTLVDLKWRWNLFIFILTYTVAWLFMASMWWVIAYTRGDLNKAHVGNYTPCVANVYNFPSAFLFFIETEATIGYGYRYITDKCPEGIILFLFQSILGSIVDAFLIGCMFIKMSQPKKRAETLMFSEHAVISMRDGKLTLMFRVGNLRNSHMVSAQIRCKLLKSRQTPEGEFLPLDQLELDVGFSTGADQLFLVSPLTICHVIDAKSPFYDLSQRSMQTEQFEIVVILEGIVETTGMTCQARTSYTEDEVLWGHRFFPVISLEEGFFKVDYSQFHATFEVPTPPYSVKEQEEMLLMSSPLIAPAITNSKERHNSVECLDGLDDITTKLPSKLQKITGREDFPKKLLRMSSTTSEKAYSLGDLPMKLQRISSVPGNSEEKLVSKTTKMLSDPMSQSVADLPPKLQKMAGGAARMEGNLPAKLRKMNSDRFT
T1 sequence (P48051 1-423): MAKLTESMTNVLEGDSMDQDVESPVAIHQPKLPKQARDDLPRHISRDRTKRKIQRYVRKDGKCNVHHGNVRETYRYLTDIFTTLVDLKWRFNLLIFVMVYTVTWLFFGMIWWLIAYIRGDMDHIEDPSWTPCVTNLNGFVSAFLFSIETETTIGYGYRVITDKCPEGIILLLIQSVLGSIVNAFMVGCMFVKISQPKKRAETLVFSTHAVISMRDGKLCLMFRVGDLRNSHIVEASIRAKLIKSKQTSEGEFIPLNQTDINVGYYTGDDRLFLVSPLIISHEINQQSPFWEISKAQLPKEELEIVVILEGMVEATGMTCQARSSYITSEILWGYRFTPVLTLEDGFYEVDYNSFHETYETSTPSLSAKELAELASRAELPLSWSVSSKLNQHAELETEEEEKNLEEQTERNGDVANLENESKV
Summary of the method: (§1)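 HEK-293 cells were transiently co-transfected with channel plus an EGFP marker (Lipofectamine). Pipette: 135 mM KCl, 2 mM MgCl2, 1 mM EGTA, 10 mM HEPES, 2 mM Na2ATP, pH 7.3. Bath: 135 mM NaCl, 5 mM KCl, pH 7.4; some runs used 50 mM KCl. Held at −75 mV and ramped −120 to 120 mV every 5 s, at 20–23°C. Test compound was bath-applied for 2–10 min, then 2 mM BaCl2. CRC n = 4–7. τ taken from the time course.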

Kir3.1/3.2 = target: T2, Kir3.1/3.2 (Homo sapiens, UniProt P48051+P48549); assay: Two-electrode voltage clamp in Xenopus oocytes, Kir3.1/3.2
T2 sequence (P48549 1-501): T1 sequence (P48549 1-501)
T2 sequence (P48051 1-423): T1 sequence (P48051 1-423)
Summary of the method: (§2)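 Xenopus oocytes were injected with Kir3.1/3.2 or Kir3.1/3.4 cRNA and voltage-clamped with two electrodes at 20–23°C, with current at −80 mV followed over time. The bath was switched from K+-free to 90 mM K+ to activate the channel. Test compound in 90K was applied continuously at graded concentrations, then 2 mM Ba2+ was added. A final 0K switch measured leak. Time constant derived (n = 6 at 25 μM). Percent inhibition n = 4–6.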

wild type Kir7.1 = target: T3, wild type Kir7.1 (Homo sapiens, UniProt O60928); assay: Whole-cell patch clamp, wild type Kir7.1 in transfected HEK-293 cells
T3 sequence (O60928 1-360): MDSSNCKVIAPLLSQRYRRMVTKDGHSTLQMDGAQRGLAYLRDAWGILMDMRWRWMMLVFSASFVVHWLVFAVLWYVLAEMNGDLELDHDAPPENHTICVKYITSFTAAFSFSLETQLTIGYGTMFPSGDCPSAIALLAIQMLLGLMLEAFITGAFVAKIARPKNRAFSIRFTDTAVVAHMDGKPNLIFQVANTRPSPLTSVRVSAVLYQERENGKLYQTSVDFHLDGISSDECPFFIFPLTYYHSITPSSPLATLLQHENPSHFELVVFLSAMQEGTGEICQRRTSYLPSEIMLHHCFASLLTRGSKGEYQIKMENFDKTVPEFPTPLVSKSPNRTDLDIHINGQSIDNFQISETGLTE
Summary of the method: as §1

Kir3.1/3.2 (GIRK) [2] = target: T1, Kir3.1/3.2 (GIRK); assay: Tl+ flux assay, mGluR8-activated GIRK in HEK-293 cells; conditions: from Tl+ flux IC50 values
Summary of the method: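 mGluR8/GIRK/HEK monoclonal cells stably expressing Kir3.1/3.2, M4 receptor and rat mGlu8a, loaded with FluoZin-2. Test compound pre-incubated 20 min (1:3 serial dilutions from 10 mM DMSO stock). Tl+ buffer (12 mM Tl2SO4, pH 7.3) added with glutamate at EC80, set daily from an 11-point curve. Imaged at 1 Hz (ex 470, em 540 nm), 20–23°C. Slope taken 5–15 s post-addition, vehicle-corrected. CRC n = 3. Selectivity taken from the Tl+ flux IC50 values for GIRK and Kir1.1-S44D.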

Kir3.1/3.4 = target: T4, Kir3.1/3.4 (Homo sapiens, UniProt P48544+P48549); assay: Two-electrode voltage clamp in Xenopus oocytes, Kir3.1/3.4; conditions: TEVC oocytes, 25 μM, mean ± SEM, n = 6
T4 sequence (P48549 1-501): T1 sequence (P48549 1-501)
T4 sequence (P48544 1-419): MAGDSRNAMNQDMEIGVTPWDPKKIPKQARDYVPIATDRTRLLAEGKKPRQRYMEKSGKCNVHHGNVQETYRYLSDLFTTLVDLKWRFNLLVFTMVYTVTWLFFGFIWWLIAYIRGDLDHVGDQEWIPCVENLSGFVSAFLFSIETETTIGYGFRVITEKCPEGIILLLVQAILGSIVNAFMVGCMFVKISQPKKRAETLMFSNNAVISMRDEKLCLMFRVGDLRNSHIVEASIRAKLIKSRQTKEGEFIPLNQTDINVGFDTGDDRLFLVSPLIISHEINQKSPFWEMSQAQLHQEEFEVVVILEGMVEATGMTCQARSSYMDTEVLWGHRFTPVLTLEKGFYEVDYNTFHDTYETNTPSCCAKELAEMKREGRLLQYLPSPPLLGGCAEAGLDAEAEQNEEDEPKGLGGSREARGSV
Summary of the method: as §2

Compound: Cc1ccc(OCC(O)Cn2c(=N)n(Cc3ccccc3)c3ccccc32)cc1 (centres unmarked) [Compound 1, 1-(3-benzyl-2-imino-2,3-dihydro-1H-benzo[d]imidazol-1-yl)-3-(p-tolyloxy)propan-2-ol]
- IC50 (Kir3.1/3.2 (GIRK) [1]): 1.3 µM
- inhibition of GIRK (Kir3.1/3.2 (GIRK) [1]; whole-cell patch clamp, HEK-293, 30 μM bath application): near complete inhibition
- time constant of inhibition of Kir3.1/3.2 (Kir3.1/3.2 (GIRK) [1]; whole-cell patch clamp, HEK-293, 30 μM, mean ± SEM, n = 5): 16 ± 1 s
- IC50 (Kir3.1/3.2): ~10 µM
- time constant (τ) for inhibition of Kir3.1/3.2 currents (Kir3.1/3.2; TEVC oocytes, 25 μM, mean ± SEM, n = 6): 28 ± 4 s
- inhibition at 10 µM (Kir3.1/3.2; read-out: inhibition of GIRK current (Kir3.1/3.2)): ~50%
- IC50 (wild type Kir7.1; IC50 Kir7.1, whole-cell patch clamp, wild type Kir7.1, HEK-293): ~1 µM
- effect on wild type Kir7.1 activity (wild type Kir7.1; whole-cell patch clamp, 10 μM, n = 4): near complete inhibition
- time constant for inhibition of Kir7.1 (wild type Kir7.1; whole-cell patch clamp, 30 μM, mean ± SEM, n = 4): 14 ± 2 s
- selectivity for GIRK over Kir1.1 (Kir3.1/3.2 (GIRK) [2]): 10 fold
- time constant (τ) for inhibition of Kir3.1/3.4 currents (Kir3.1/3.4): 27 ± 5 s
